Source: PubChem (several laboratories)
Rows were chosen to be rich in hits. Some 1.9% of all compounds tested hit in one or more screens of this group.
sPLA2-III inh: Blocks human group III sPLA2 activity. QFRET BODIPY PC-A2 liposome hydrolysis, fluorescence. Q9NZ20. 370,000 compounds, 0.56% hits. AID 743126. inhibition, % at 12.2 µM;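 active = inhibition above mean plus 3 SD of compounds lying within the high and low control bounds, cut at about 19% in these data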;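 also: 0% = median of test compound wells and 100% = no enzyme DMSO wells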
Target sequence (Q9NZ20 whole entry, looked up): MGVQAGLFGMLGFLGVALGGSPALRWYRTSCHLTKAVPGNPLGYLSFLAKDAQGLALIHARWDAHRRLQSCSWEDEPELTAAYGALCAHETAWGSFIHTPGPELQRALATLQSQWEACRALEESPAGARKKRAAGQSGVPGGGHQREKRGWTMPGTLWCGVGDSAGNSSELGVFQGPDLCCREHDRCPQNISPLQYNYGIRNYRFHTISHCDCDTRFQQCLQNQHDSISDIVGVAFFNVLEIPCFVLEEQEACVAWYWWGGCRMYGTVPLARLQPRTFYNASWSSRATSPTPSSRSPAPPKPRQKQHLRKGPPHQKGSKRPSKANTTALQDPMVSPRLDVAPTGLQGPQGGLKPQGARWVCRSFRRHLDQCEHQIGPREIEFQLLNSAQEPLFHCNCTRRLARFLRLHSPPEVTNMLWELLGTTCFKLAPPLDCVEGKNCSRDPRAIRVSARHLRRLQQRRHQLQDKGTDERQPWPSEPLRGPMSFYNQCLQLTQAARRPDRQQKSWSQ
PLCb3 inh: PLC-beta3 (human) inhibition, primary screen; Q01970; Purified PLC-beta3, fluorogenic substrate, fluorescence; inhibition, % at 12.2 µM; 370,000 compounds, 0.18% hits; AID 720704;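 also: 0% = median of compound wells on plate and 100% = full blocker control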
proCasp7 act: activates human procaspase-7, counter-screen for procaspase-3 activators. activation, % at 8.5 µM. recombinant procaspase-7, Ac-DEVD-pNA absorbance 405 nm; D23A/D198A/D206A triple mutant, cannot self-cleave; scale: DMSO 0, 5 µM enzyme 100. 330,000 compounds, 0.093% hits;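 active = percent activation above the screen-wide mean plus 3 SD, cut at about 25% in these data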
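Replicates: singlicate. Assay system: Procaspase-7 triple mutant (PC-7 D3A). Signal: 405 nm absorbance of p-nitroaniline. Times: 1 h preincubation, 2 h reaction. Buffer or medium: Zinc-free HEPES pH 7.4 with 300 mM NaCl, 0.01% Triton X-100. Also added: DEVD-pNA substrate. Benchmarks: DMSO wells as 0%, DMSO with 5 µM added PC-7 as 100%.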
PLC-gamma1 inh: inhibitors of human phospholipase C gamma1. P19174. AID 720700. purified PLC-gamma1, fluorogenic substrate, fluorescence. inhibition, % at 12.2 µM. 370,000 compounds, 0.84% hits; in the data active = inhibition above about 9.5%
Arr AP2 block: human beta-arrestin and AP2 interaction inhibition; FITC-arrestin peptide / GST-AP2 beads, flow cytometry; AP2 beta2 appendage carries R879A mutation; inhibition, % at 10 µM; 340,000 compounds, 0.31% hits; AID 504490;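 active = inhibition above a set limit, near 3 SD of compounds lacking own fluorescence, cut at about 54% in these data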;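 also: plate controls were DMSO wells for no effect and 5 µM unlabelled arrestin peptide for full effect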
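Material – GST-tagged AP2 beta2-adaptin appendage (R879A) on 4 µm glutathione beads · Probe or stimulus – fluorescein-tagged arrestin peptide at 50 nM final · Timing – 12 min plus 1 h, RT · Detection – bead flow cytometry, FITC channel · Read-out basis – inhibition as reduced fluorescein signal on beads, percent · Medium – PBS plus Tween 20 (0.05%) and BSA (0.1%)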
proCasp3 act: activators of human procaspase-3. P42574. recombinant procaspase-3 D3A, Ac-DEVD-pNA absorbance 405 nm. activation, % at 8.5 µM. 330,000 compounds, 0.11% hits;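 active = activation above the mean of all tested compounds plus 3 SD, cut at about 21% in these data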;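 also: 0% = DMSO alone and 100% = DMSO wells spiked with extra 5 µM PC-3 D3A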
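Technique: 405 nm absorbance of p-nitroaniline, reads at 0 and 120 min; Test system: Procaspase-3 D3A mutant; Incubation: 1 h enzyme-compound preincubation, then 2 h substrate reaction, 25 °C; Repeats: singlicate, each compound tested once; Benchmarks: low control DMSO wells, high control DMSO plus 5 µM PC-3 D3A.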
PLCgamma1 ctr: PLC-gamma1 inhibition, counter-screen for PLC-beta3 hits; shares compounds with PLC-gamma1 inh; purified PLC-gamma1, fluorogenic substrate, fluorescence; inhibition, % at 12.3 µM; 3,300 compounds, 3.1% hits; in the data active = inhibition above about 9.5%
PLCbeta3 conf: human PLC-beta3 inhibition, confirmation. 3,300 compounds, 1% hits. purified PLC-beta3, fluorogenic substrate fluorescence. shares compounds with PLC-gamma1 inh. inhibition, % at 12.3 µM. AID 743261
The depositor's hits bear a star. Rule as the data show it, unless noted: active = inhibition above about 11%; inactive = the rest.

`O=C(C(=O)N1CCN(c2ccccc2)CC1)c1c[nH]c2ccccc12` gave sPLA2-III inh -12, PLCb3 inh -7, proCasp7 act -6, PLC-gamma1 inh -1, Arr AP2 block 17 and proCasp3 act -8.
`C#CCOn1c(-n2nc(C)cc2C)nc2ccccc2c1=O` gave sPLA2-III inh 11, PLCb3 inh -3, proCasp7 act -3, PLC-gamma1 inh 10*, Arr AP2 block -19, proCasp3 act 0, PLCgamma1 ctr -2 and PLCbeta3 conf -3.
Screening CC(=O)NC(c1ccc(Cl)cc1)c1ccc2cccnc2c1O (stereo not given) returned sPLA2-III inh 8, PLCb3 inh -36, PLC-gamma1 inh -16 and Arr AP2 block 17.
`O=C(CSc1n[nH]c(=O)n1-c1ccccc1)Nc1ccccc1` gave sPLA2-III inh 9, PLCb3 inh 9, proCasp7 act -4, PLC-gamma1 inh 15*, Arr AP2 block 13, proCasp3 act -2, PLCgamma1 ctr -10 and PLCbeta3 conf -4.
For O=C(NCCc1nc2ccccc2n1CCOc1cc(F)ccc1F)C1CCCCC1 the results were sPLA2-III inh -4, PLCb3 inh 11*, PLC-gamma1 inh 11*, PLCgamma1 ctr 1 and PLCbeta3 conf -17.
Screening CCN(CC)CC(O)Cn1c2ccccc2c2ccccc21 (stereo not given) returned sPLA2-III inh 7, PLCb3 inh 7, proCasp7 act 2, PLC-gamma1 inh 12*, Arr AP2 block 0, proCasp3 act 2, PLCgamma1 ctr -9 and PLCbeta3 conf -4.
For Cc1ccc(NC(=O)NCCSc2ccc(C)cc2)cc1 the results were sPLA2-III inh -12, PLCb3 inh 2, proCasp7 act 2, PLC-gamma1 inh 2, Arr AP2 block 7 and proCasp3 act 6.
CC1Cn2c(Cc3ccccc3)nnc2S1 (stereo not given) was read as sPLA2-III inh 8, PLCb3 inh 14*, PLC-gamma1 inh 8, PLCgamma1 ctr -1 and PLCbeta3 conf 3.
For COc1ccc([N+](=O)[O-])cc1NC(=O)CSCc1ccc(Br)cc1 the results were sPLA2-III inh 3, PLCb3 inh 5, proCasp7 act 1, PLC-gamma1 inh 11*, Arr AP2 block 2, proCasp3 act 3, PLCgamma1 ctr -3 and PLCbeta3 conf -2.
O=C1CCCN1c1ccc(S(=O)(=O)Oc2cccc(Cl)c2)cc1[N+](=O)[O-] was read as sPLA2-III inh -13, PLCb3 inh 3, proCasp7 act -3, PLC-gamma1 inh 9.6*, Arr AP2 block -1, proCasp3 act -8, PLCgamma1 ctr -3 and PLCbeta3 conf 4.
Screening C#CCCCN([C@@H](CC(C)C)C(=O)OC)S(=O)(=O)c1ccccc1Br returned sPLA2-III inh 1, PLCb3 inh 0 and PLC-gamma1 inh -1.
O=C(Nc1cc(C(F)(F)F)ccc1Cl)c1ccncc1 was read as sPLA2-III inh 5, PLCb3 inh -7, proCasp7 act 1, PLC-gamma1 inh -2, Arr AP2 block -15 and proCasp3 act 3.
`O=C(NCCc1ccccc1)c1c[nH]c2ccccc2c1=O` gave sPLA2-III inh -13, PLCb3 inh 11*, PLC-gamma1 inh 9, PLCgamma1 ctr -3 and PLCbeta3 conf -2.
Screening CC(C)C(=O)OCCCN1C(=O)CCC12CCC(c1ccccc1)CC2 (stereo not given) returned sPLA2-III inh -5, PLCb3 inh 0 and PLC-gamma1 inh -3.
`Cc1ccc(C)c(N(Cc2ccccc2F)S(C)(=O)=O)c1` gave sPLA2-III inh -4, PLCb3 inh 0, proCasp7 act 5, PLC-gamma1 inh 10*, Arr AP2 block 9, proCasp3 act 4, PLCgamma1 ctr -1 and PLCbeta3 conf 1.
CCC(Oc1ccccc1)C(=O)Nc1cc(C)on1 (stereo not given) was read as sPLA2-III inh -6, PLCb3 inh 0, proCasp7 act 0, PLC-gamma1 inh 1, Arr AP2 block -3 and proCasp3 act 0.
`C=C1CC2(CC(c3ccccc3)OC(c3ccccc3)C2)OC1=O` (stereo not given) gave sPLA2-III inh 3, PLCb3 inh 10, PLC-gamma1 inh 13*, Arr AP2 block -10, PLCgamma1 ctr -2 and PLCbeta3 conf -2.
For CSc1ccn(CCC(=O)O)c(=O)n1 the results were sPLA2-III inh 7, PLCb3 inh -4, proCasp7 act 10, PLC-gamma1 inh -1, Arr AP2 block 9 and proCasp3 act -5.
For COCCNC(=O)C1(C)Cc2c(-c3ccc(N(C)C)cc3)ccnc2O1 (stereo not given) the results were sPLA2-III inh 1, PLCb3 inh -364 and PLC-gamma1 inh -267.
`CC(=O)Nc1ccc(-c2ccnc3c2CC(C)(C(=O)NCc2ccc(N4CCN(C)CC4)cc2)O3)cc1` (stereo not given) gave sPLA2-III inh -5, PLCb3 inh 11*, PLC-gamma1 inh 0, PLCgamma1 ctr -2 and PLCbeta3 conf 1.
COc1ccc(Nc2nnc(SC(C(=O)Nc3cc(C)ccc3C)c3ccccc3)s2)cc1 (stereo not given) was read as sPLA2-III inh 2, PLCb3 inh 3, proCasp7 act 9, PLC-gamma1 inh 5, Arr AP2 block 13 and proCasp3 act 7.
`CCOc1ccc(Cl)cc1S(=O)(=O)N1CCC(C(=O)N2CCCC2)CC1` gave sPLA2-III inh 2, PLCb3 inh -2, proCasp7 act -2, PLC-gamma1 inh -2, Arr AP2 block 24 and proCasp3 act 0.
Screening COc1cc(OC)c(S(=O)(=O)Nc2ccccc2NC(=O)CN2CCOCC2)cc1NC(C)=O returned sPLA2-III inh 7, PLCb3 inh 2, proCasp7 act 8, PLC-gamma1 inh 15*, Arr AP2 block 8, proCasp3 act 5, PLCgamma1 ctr -6 and PLCbeta3 conf -4.
Screening O=C(Nn1c(C2CCC2)nc2ccccc2c1=O)c1cccs1 returned sPLA2-III inh 3, PLCb3 inh 15*, proCasp7 act 0, PLC-gamma1 inh 9, Arr AP2 block -7, proCasp3 act 4, PLCgamma1 ctr -6 and PLCbeta3 conf -4.
